Measurements collected from several papers.
Protocols differ between the studies behind these lines.
AKT1: RAC-alpha serine/threonine-protein kinase (AKT1, Homo sapiens, UniProt P31749)
FABP4: Fatty acid-binding protein, adipocyte (FABP4, Homo sapiens, UniProt P15090)
CDK9 with cyclin T1: Cyclin-dependent kinase 9, with cyclin T1 (CDK9, Homo sapiens, UniProt P50750)
TNKS: Poly [ADP-ribose] polymerase tankyrase-1 (TNKS, Homo sapiens, UniProt O95271)

With `Fc1c[nH]c2nccc(-c3ccc(C4CCNCC4)cc3)c12` the IC50 was 895 nM (AKT1; enzyme activity, inhibitor, radiometric).
With `CCCCCCCCCCCC(=O)O` the IC50 was 2280 nM (FABP4; ligand displacement, fluorescence; pH 7.5).
For `CNS(=O)(=O)c1ccc(Nc2ncc3cc(Cl)c(=O)n(C4CCCC4)c3n2)c(C)c1`, the IC50 was > 10000 nM (CDK9 with cyclin T1; enzyme activity, inhibitor, radiometric).
`OC1(c2ccc(-c3ccnc4[nH]cc(F)c34)cc2)CCNC1` (stereo not drawn) gave an IC50 of 18100 nM (AKT1; target engagement in cells, BRET).
`O=C(O)C(F)(F)C(F)(F)C(F)(F)C(F)(F)C(F)(F)C(F)(F)C(F)(F)C(F)(F)C(F)(F)C(F)(F)C(F)(F)F` gave an IC50 of 1610 nM (FABP4; ligand displacement, fluorescence; pH 7.5).
`CNS(=O)(=O)c1ccc(Nc2ncc(C(F)(F)F)c(N3CCC[C@](C)(O)C3)n2)c(C)c1` gave an IC50 of > 10000 nM (CDK9 with cyclin T1; enzyme activity, inhibitor, radiometric).
With `O=C(O)CCC(=O)OCCN(Cc1ccc(Oc2ccc([N+](=O)[O-])cc2)cc1)C(=O)C(Cl)Cl` the IC50 was 2690 nM (Mitogen-activated protein kinase 3 (MAPK3, Homo sapiens, UniProt P27361); enzyme activity, inhibitor, ADP detection).
The IC50 of `CN(C)C(=O)c1cc2cnc(Nc3ccc(-c4cccc5c(=O)cc(N6CCNCC6)oc45)cc3)nc2n1C1CCCC1` is reported as 13.3 nM (CDK9 with cyclin T1; enzyme activity, inhibitor, radiometric).
`CC1CNCCC1(O)c1ccc(-c2ccnc3[nH]cc(F)c23)cc1` (stereo not drawn) gave an IC50 of 30900 nM (AKT1; target engagement in cells, BRET).
`CC(C)(O)c1ccc(-c2nc3cc(NC(=O)c4ccc(-c5ccccc5)nc4)ccc3c(=O)[nH]2)cc1` has an IC50 of 528 nM (TNKS; enzyme activity, inhibitor).
The IC50 of `CCCCCCCCCCC(=O)O` is reported as 2250 nM (FABP4; ligand displacement, fluorescence; pH 7.5).
`CN(C)C(=O)c1cc2cnc(Nc3cncc(-c4cccc5c(=O)cc(N6CCOCC6)oc45)c3)nc2n1C1CCCC1` has an IC50 of 8 nM (CDK9 with cyclin T1; enzyme activity, inhibitor, radiometric).
With `Cc1cc(O)c(-c2ccc([C@@H](C)CN(C)C)cc2)c2c1[nH]c(=O)c1sccc12` the IC50 was > 1000 nM (Cyclin-dependent kinase 1, with cyclin A (CDK1, Homo sapiens, UniProt P06493); enzyme activity, inhibitor).
The IC50 of `CN(C)C(=O)c1cc2cnc(Nc3ccc(-c4ccc5c(=O)cc(N6CCNCC6)oc5c4)cc3)nc2n1C1CCCC1` is reported as 6.2 nM (CDK9 with cyclin T1; enzyme activity, inhibitor, radiometric).
`COc1ccc2c(=O)[nH]c3c(nnn3Cc3ccc(C)cc3)c2c1` gave an IC50 of 112 nM (TNKS; enzyme activity, inhibitor, fluorescence).
`COc1ccc(-c2coc3cc(O)ccc3c2=O)cc1` gave an IC50 of 5630 nM (Cytochrome P450 2C9 (CYP2C9, Homo sapiens, UniProt P11712); enzyme activity, inhibitor; human, liver microsomes; 15 min).
`CN(C)C(=O)c1cc2cnc(Nc3cccc4c(=O)cc(N5CCOCC5)oc34)nc2n1C1CCCC1` has an IC50 of 9570 nM (CDK9 with cyclin T1; enzyme activity, inhibitor, radiometric).
The IC50 of `CC(C)(O)c1ccc(-c2nc3cc(NC(=O)c4cnc(Oc5ccccc5)nc4)ccc3c(=O)[nH]2)cc1` is reported as 392 nM (TNKS; enzyme activity, inhibitor).
`OC1(c2ccc(-c3ccnc4[nH]cc(F)c34)cc2)CCCNCC1` (stereo not drawn) gave an IC50 of 400 nM (AKT1; enzyme activity, inhibitor, radiometric).
With `COc1ccc(-c2oc3cc(Nc4ncc5cc(C(=O)N(C)C)n(C6CCCC6)c5n4)ccc3c(=O)c2F)cc1` the IC50 was 27.6 nM (CDK9 with cyclin T1; enzyme activity, inhibitor, radiometric).
The IC50 of `O=C(CCCCc1ccc(CO)cc1)C(F)(F)C(F)(F)F` is reported as 228000 nM (Phospholipase A2 group V (PLA2G5, Homo sapiens, UniProt P39877); enzyme activity, inhibitor).
The IC50 of `Cc1cc(-c2ccnc3[nH]cc(F)c23)cc(F)c1[C@@]1(O)[C@H](C)CN(C2CCS(=O)(=O)CC2)C[C@@H]1C` is reported as 346 nM (AKT1; enzyme activity, inhibitor, radiometric).
`CC(=O)N1C(=O)NC(C)=C(C(=O)OCC(C)C)C1c1cccc([N+](=O)[O-])c1` (racemic) has an IC50 of 1700 nM (Voltage-dependent T-type calcium channel subunit alpha-1H (CACNA1H, Homo sapiens, UniProt O95180); ion current, inhibitor, patch clamp).
With `O=C(O)C(F)(F)C(F)(F)C(F)(F)C(F)(F)C(F)(F)C(F)(F)C(F)(F)C(F)(F)C(F)(F)C(F)(F)C(F)(F)C(F)(F)F` the IC50 was 2120 nM (FABP4; ligand displacement, fluorescence; pH 7.5).
`CN(C)C(=O)c1cc2cnc(Nc3cc(C(=O)O)cc(-c4cccc5c(=O)cc(N6CCOCC6)oc45)c3)nc2n1C1CCCC1` has an IC50 of 76 nM (CDK9 with cyclin T1; enzyme activity, inhibitor, radiometric).
`Cc1nc2n(c(=O)c1CCN1CCC(c3noc4cc(F)ccc34)CC1)CCCC2O` (stereo not drawn) gave an IC50 of 48900 nM (Dipeptidyl peptidase 4 (DPP4, Homo sapiens, UniProt P27487); enzyme activity, inhibitor, absorbance).
With `CCc1oc2ccccc2c1C(=O)c1cc(Br)c(O)c(Br)c1` the IC50 was 12500 nM (SLC22A13 (Homo sapiens, UniProt Q9Y226); transporter uptake, inhibitor, radiometric; oocytes).
`OC1(c2ccc(-c3ccnc4[nH]cc(F)c34)cc2)CCCNC1` (stereo not drawn) gave an IC50 of 383 nM (AKT1; enzyme activity, inhibitor, radiometric).
`CN(C)C(=O)c1cc2cnc(Nc3cc(C(=O)O)cc(-c4ccc5c(=O)cc(N6CCOCC6)oc5c4)c3)nc2n1C1CCCC1` gave an IC50 of 28 nM (CDK9 with cyclin T1; enzyme activity, inhibitor, radiometric).
`CN(CCCN1CCN(C(=O)CN2CCN(CC(=O)O)CCN(CC(=O)O)CCN(CC(=O)O)CC2)CC1)c1ccc2nccc(C(=O)NCC(=O)N3CC(F)(F)C[C@H]3C#N)c2c1` has an IC50 of 2.17 nM (Prolyl endopeptidase FAP (FAP, Homo sapiens, UniProt Q12884); enzyme activity, inhibitor, fluorescence).
For `NC/C(=C\F)COc1cccc(Cn2c(=S)[nH]c(=O)c3[nH]cnc32)c1`, the IC50 was 100 nM (Myeloperoxidase (Mus musculus, UniProt P11247); enzyme activity, inhibitor).
For `CNS(=O)(=O)c1ccc(Nc2ncc(C(F)(F)F)c(N3CCC(C)(O)CC3)n2)c(C)c1`, the IC50 was > 10000 nM (CDK9 with cyclin T1; enzyme activity, inhibitor, radiometric).
`CN(C)C(=O)c1cc2cnc(Nc3ccc4c(=O)cc(N5CCOCC5)oc4c3)nc2n1C1CCCC1` has an IC50 of 1.1 nM (CDK9 with cyclin T1; enzyme activity, inhibitor, radiometric).
